{"source": "ChEMBL document CHEMBL4190303", "about": "“Chemical Constituents of Propolis from Vietnamese Trigona minor and Their Antiausterity Activity against the PANC-1 Human Pancreatic Cancer Cell Line” (2017)", "note": "The source made the active and inactive calls. No cut-off for these calls is given here."}
{"test_system": "PANC-1", "test": "Antiausteritic activity against human PANC1 cells in nutrient-deprived medium assessed as decrease in cell viability measured after 24 hrs by WST-8 assay", "assay_type": "functional", "units": {"PC50": "µM"}}
{"smiles": "C[C@H](CC/C=C(\\CO)C(=O)O)[C@H]1CC[C@@]2(C)[C@@H]3CC[C@H]4C(C)(C)C(=O)CC[C@@]45C[C@@]35CC[C@]12C", "PC50": 93.8}
{"smiles": "CC(C)=CCC[C@@H](C)[C@H]1CC[C@@]2(C)C3=C(CC[C@]12C)[C@@]1(C)CC[C@H](O)C(C)(C)[C@@H]1CC3", "note": "[LANOSTEROL]", "PC50": 68.7}
{"smiles": "C[C@H](CC/C=C(\\CO)C(=O)O)[C@H]1CC[C@@]2(C)[C@@H]3CC[C@H]4C(C)(C)[C@H](O)CC[C@@]45C[C@@]35CC[C@]12C", "PC50": 3.7}
{"smiles": "C/C(=C\\C(O)C[C@@H](C)[C@H]1CC[C@@]2(C)[C@@H]3CC[C@H]4C(C)(C)[C@H](O)CC[C@@]45C[C@@]35CC[C@]12C)C(=O)O", "note": "(stereo in doubt; 5) [listing 1 of 2 here]", "PC50": 4.3}
{"smiles": "C/C(=C\\CC[C@@H](C)[C@H]1CC[C@@]2(C)[C@@H]3CC[C@H]4C(C)(C)C(=O)CC[C@@]45C[C@@]35CC[C@]12C)C(=O)O", "note": "[MANGIFERONIC ACID]", "PC50": ">100"}
{"smiles": "CC(=O)O[C@H]1C(=O)[C@@]2(C)[C@H]([C@H](OC(=O)c3ccccc3)[C@]3(O)C[C@H](OC(=O)[C@H](O)[C@@H](NC(=O)c4ccccc4)c4ccccc4)C(C)=C1C3(C)C)[C@]1(OC(C)=O)CO[C@@H]1C[C@@H]2O", "note": "[PACLITAXEL]", "PC50": ">100"}
{"smiles": "CC(=O)OC/C(=C\\CC[C@@H](C)[C@H]1CC[C@@]2(C)[C@@H]3CC[C@H]4C(C)(C)C(=O)CC[C@@]45C[C@@]35CC[C@]12C)C(=O)O", "PC50": 77.5}
{"smiles": "C[C@H](CC/C=C(\\CO)C(=O)O)[C@H]1CC[C@@]2(C)[C@@H]3CC[C@H]4C(C)(C)[C@@H](O)CC[C@@]45C[C@@]35CC[C@]12C", "PC50": 47.6}
{"smiles": "C/C(=C\\CC[C@@H](C)[C@H]1CC[C@@]2(C)[C@@H]3CC[C@H]4C(C)(C)[C@@H](O)CC[C@@]45C[C@@]35CC[C@]12C)C(=O)O", "note": "[MANGIFEROLIC ACID]", "PC50": ">100"}
{"smiles": "CC(=O)/C=C/C[C@@H](C)[C@H]1CC[C@@]2(C)[C@@H]3CC[C@H]4C(C)(C)[C@@H](O)CC[C@@]45C[C@@]35CC[C@]12C", "PC50": 16.4}
{"smiles": "CC(=O)OC/C(=C\\CC[C@@H](C)[C@H]1CC[C@@]2(C)[C@@H]3CC[C@H]4C(C)(C)[C@@H](O)CC[C@@]45C[C@@]35CC[C@]12C)C(=O)O", "PC50": 22.6}
{"smiles": "COC(=O)OC/C(=C\\CC[C@@H](C)[C@H]1CC[C@@]2(C)[C@@H]3CC[C@H]4C(C)(C)C(=O)CC[C@@]45C[C@@]35CC[C@]12C)C(=O)O", "PC50": 32.9}
{"smiles": "COc1cc(C[C@H]2C(=O)OC[C@@H]2Cc2ccc(OC)c(OC)c2)ccc1O", "note": "[ARCTIGENIN]", "PC50": 0.8}
{"smiles": "CC(C)=CCC[C@@H](C)[C@H]1CC[C@@]2(C)[C@@H]3CC[C@H]4C(C)(C)C(=O)CC[C@@]45C[C@@]35CC[C@]12C", "note": "[CYCLOARTENONE]", "PC50": ">100"}
{"smiles": "C/C(=C\\C(O)C[C@@H](C)[C@H]1CC[C@@]2(C)[C@@H]3CC[C@H]4C(C)(C)[C@@H](O)CC[C@@]45C[C@@]35CC[C@]12C)C(=O)O", "note": "(some centres undefined)", "PC50": 64.4}
{"smiles": "C/C(=C\\C(O)C[C@@H](C)[C@H]1CC[C@@]2(C)[C@@H]3CC[C@H]4C(C)(C)[C@H](O)CC[C@@]45C[C@@]35CC[C@]12C)C(=O)O", "note": "(stereo in doubt; 4)", "PC50": 16.1}
{"smiles": "C/C(=C\\C(O)C[C@@H](C)[C@H]1CC[C@@]2(C)[C@@H]3CC[C@H]4C(C)(C)C(=O)CC[C@@]45C[C@@]35CC[C@]12C)C(=O)O", "note": "(some centres undefined)", "PC50": 16.8}
{"test_system": "PANC-1", "test": "Antiausteritic activity against human PANC1 cells in nutrient-deprived medium assessed as changes in cell morphology at 5 uM after 24 hrs by ethidium bromide/acridine orange staining based phase contrast microscopy", "assay_type": "functional", "procedure,_shortened": "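PANC-1 seeded in 60 mm dishes (1 × 10^6), grown 24 h in DMEM at 37 °C, 5% CO2, washed twice with PBS, then switched to NDM with or without compound. After 24 h, EB/AO reagent added for 5 min. Imaged at 40× in fluorescence and phase-contrast modes. AO marks live cells green, EB marks dead cells red.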"}
{"smiles": "C/C(=C\\C(O)C[C@@H](C)[C@H]1CC[C@@]2(C)[C@@H]3CC[C@H]4C(C)(C)[C@H](O)CC[C@@]45C[C@@]35CC[C@]12C)C(=O)O", "note": "(stereo in doubt; 5) [listing 2 of 2 here]", "Activity": "Active"}
{"test_system": "PANC-1", "test": "Inhibition of colony formation in human PANC1 cells after 10 days by crystal violet staining based assay", "assay_type": "functional, cell-based", "procedure,_shortened": "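500 cells/well plated in DMEM and allowed to attach for 24 h at 37 °C, 5% CO2. Treated at 12.5, 25 and 50 μM in DMEM and grown for 10 days. Cells washed with PBS, fixed in 4% formaldehyde, stained with crystal violet for 10 min. Three independent repeats.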"}
{"smiles": "C/C(=C\\C(O)C[C@@H](C)[C@H]1CC[C@@]2(C)[C@@H]3CC[C@H]4C(C)(C)[C@H](O)CC[C@@]45C[C@@]35CC[C@]12C)C(=O)O", "note": "(stereo in doubt; 5) [listing 2 of 2 here]", "inhibition": "Dose-dependent effect"}
